Screening data as filed in PubChem.
HIV Env fusion – blocks HIV Env-driven cell-cell fusion. AID 651610. inhibition, % at 12.3 µM. hit rate 1.1% among 360,000. HeLa-JRFL Env/CEM21 cell fusion, luciferase;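 active = mean replicate inhibition score of at least 50 and every replicate individually at or above 50; inconclusive = only one of the two criteria met; inactive = mean below 50 and not all replicates reaching 50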;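 note: 0% = plate neutral controls and 100% = maraviroc near 300 nM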
FGF22 binding – binders of recombinant human FGF22 by thermal shift. Q9HCT0. SYPRO orange fluorescence; percent of sucrose octasulfate shift, DMSO zero. activity (Tm shift, normalised), % at 9.99 µM. hit rate 1.5% among 340,000. AID 651658;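 active = mean Tm shift, scaled 0 neutral to 100 positive control, at about 1.3% or above, every replicate too, limit read from the data; inconclusive = no clear call, values can overlap the other calls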
PGC1a acetyl inh – PGC1a acetylation modulation, inhibitor mode; U2OS PGC1a acetylation, AlphaScreen anti-acetyl-lysine; with virally co-expressed GCN5 acetyltransferase; inhibition, % at 15.6 µM; hit rate 0.17% among 350,000; AID 651687;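 active = every replicate shows inhibition of at least 40%; inconclusive = mean inhibition at least 40% but some replicate below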;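 note: 0% = neutral control wells and 100% = positive control wells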
Cneo AK release – causes C. neoformans cell lysis. hit rate 0.2% among 360,000. adenylate kinase release luminescence, 4 h; normalised: neutral wells 0, clomiphene wells 100. lysis activity, % at 15 µM;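 active = mean lysis activity across replicates of at least 80%, whatever share of replicates individually reach that level; inactive = mean lysis activity below 80%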
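Material: C. neoformans cells | Amount: Yeast cell density of 5 × 10^6 cells/mL | Medium: Fresh YPD growth medium | Dosing: Single dose | Times: Static 4 h at 37 °C with compound, 1 h detection | Detection: AK luminescence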
ERAP1 inh – inhibitors of human ERAP1 aminopeptidase; Q9NZ08; inhibition, % at 10.7 µM; recombinant ERAP1, Leu-AMC fluorescence, 60 min; hit rate 0.15% among 340,000;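 active = mean replicate inhibition of at least 30%, or all replicates individually reaching that 30% level; inactive = mean below 30% and not every replicate reaching it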;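 note: 0% = neutral control wells and 100% = L-leucinethiol positive control wells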
rRNA inh HTS – inhibitors of bacterial rRNA selective over humanized ribosomes; E. coli WT GFP vs humanized-ribosome RFP mutants, fluorescence, 24 h; hits give low values; DMSO median 0, no signal -100; GFP signal change (wild-type ribosome), % (concentration not given with the values); hit rate 1.6% among 350,000;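 active = significant combined selectivity score with lowered wild-type GFP, culture density cut under 30%, mutant RFP and density less affected; inactive = any of these conditions unmet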
AID977621 – wild-type E. coli growth inhibition versus H69 humanized strain – H69 mutant RFP, wild-type GFP, cherry-pick, dose response; shares compounds with rRNA inh HTS; AID 977621; 1,900 tested, under 10 active; fluorescence, 24 h; activity change, negative = inhibition at 50 µM;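 active = Wild-type ribosome reporter drop at least double the humanized mutant ribosome reporter drop, growth loss under a set limit; inconclusive = no clear call, values can overlap the other calls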;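 note: wild-type GFP and H69 mutant RFP strains grown together 50/50 in each well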
AID977628 – growth of wild-type and h24-humanized E. coli strains – h24 mutant RFP vs wild-type GFP, cherry-pick, dose response | E. coli WT GFP strain growth, fluorescence, 24 h | shares compounds with rRNA inh HTS | 1,900 tested, under 10 active | activity change, negative = inhibition at 50 µM;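 active = compound lowering the normal-ribosome reporter at least twice as much as the humanized-ribosome reporter, growth loss under a set limit; inconclusive = no clear call, values can overlap the other calls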;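 note: wild-type GFP and h24 humanized RFP strains co-cultured 1 to 1 per well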
* marks the source's active call; other numbers are inactive results; ? = inconclusive; . = not tested or not shown; [ ] = remark or other dose. Sampled rows, rich in hits. Any-hit rate of the full collection: about 3.5%.

SMILES | HIV Env fusion | FGF22 binding | PGC1a acetyl inh | Cneo AK release | ERAP1 inh | rRNA inh HTS | AID977621 | AID977628
Cc1ccc(NC(=O)c2ccc3nc[nH]c3c2)nc1 | -45 | 0 | 4 | -1 | 1 | 1 | . | .
CC(NC(=O)c1ccncc1)c1ccc(Cl)cc1Cl (stereo unspecified) | 3 | 0 | -10 | -1 | -3 | -33* | -2.2 | -7.2
COc1ccc(-c2csc(NC(=O)c3ccoc3C)n2)cc1 | -68 | 0 | -9 | . | -4 | -25* | . | -7.2
C=CCCC1(C)C(=O)N(c2ccccc2)c2ccccc21 (stereo unspecified) | -46 | . | . | . | . | . | . | .
NC(=O)c1sc2nnc(-c3ccccc3)c(-c3ccccc3)c2c1N | 5 | 0 | 3 | 3 | 6 | -29* | . | -8.1
O=C1OCCC1Sc1nc2ccccc2c(=O)n1Cc1ccccc1 (stereo unspecified) | 4 | 0 | . | . | 6 | -21* | . | -15
Cc1ccc(S(=O)(=O)Cc2ccc(C(=O)NCc3cccs3)o2)cc1 | -8 | . | . | . | . | . | . | .
Clc1ccc(CNCCCSc2ncccn2)cc1Cl | 15 | 0 | 3 | 5 | -2 | -4 | . | .
Cc1occc1C(=O)Nc1ccc2c(c1)CCC2 | . | 0 | 7 | . | -1 | -13* | ? | ?
CC1(C)ON=C(c2cccc(F)c2)NC1=O | -21 | 0 | . | 1 | . | 6 | . | .
CC(C)(Nc1ccccc1)C(=O)c1ccccc1 | . | 0 | . | -3 | -3 | -20* | -2.9 | ?
CO[C@@H]1CN(C)C(=O)c2ccc(NC(=O)c3nc4ccccc4s3)cc2OC[C@@H](C)N(Cc2ccncc2)C[C@@H]1C | . | 0 | 0 | -2 | -3 | -25* | . | ?
O=C(NCCCN1CCOCC1)c1sc2cc([N+](=O)[O-])ccc2c1Cl | . | . | 0 | -2 | . | . | . | -8.6
COc1ccc(C(=O)C[n+]2ccc3c(c2)nc(-c2cc(OC)c(OC)cc2OC)n3C)cc1 | . | 0 | 5 | 2 | 2 | -28* | ? | -10
Cc1nnc2sc(SCC(=O)Nc3ccc(Br)cc3)nn2c1=O | -3 | 0 | 8 | . | 2 | -24* | -5.7 | .
OCC1CCCN(C(=S)Nc2ccc(OC(F)F)cc2)C1 (stereo unspecified) | . | 0 | . | -2 | 4 | -7 | . | .
CCCNC(=O)N1C[C@H](O)COC[C@H]2O[C@H](CC(=O)O)CC[C@@H]21 | -11[16.7 µM] | 0 | 4 | 0 | . | -1 | . | .
Cc1ccc(NC(=S)Nc2ccc(OC(F)F)c(Cl)c2)cc1Cl | -38 | 0 | 7 | -2 | -4 | -60 | . | .
O=C1CCCN1CCCNc1ncnc2c1[nH]c1ccc(Cl)cc12 | . | . | . | -4 | -5 | -23* | -22 | .
CCc1nnc(NS(=O)(=O)c2ccc(NC(=O)c3cccc(Cl)c3)cc2)s1 | 2 | 0 | . | . | 1 | -17* | ? | ?
N#Cc1nc(Cc2ccccc2)oc1N1CCCC1 | -3 | 42 | . | . | -3 | -23* | . | ?
COc1ccccc1C=NN1CCCCCC1 | . | 0 | -4 | 1 | -3 | 9 | . | .
CCC(=O)Nc1nc2c(OC)ccc(OC)c2s1 | -48 | 0 | 0 | 2 | 2 | -21* | -10 | .
Cc1ccc(S(=O)(=O)N2C(=O)CCC2C(=O)Nc2ccc3c(c2)OCCO3)cc1 (stereo unspecified) | -2 | . | -2 | -1 | . | . | . | .
CCn1c(-c2ccccc2Cl)nn(CC(=O)Nc2ccccc2OC)c1=S | . | . | . | -3 | 1 | -21* | -16 | .
